Source: ChEMBL document CHEMBL1687886, “N-cyclic bay-substituted perylene G-quadruplex ligands have selective antiproliferative effects on cancer cells and induce telomere damage” (J Med Chem, 2011)
Calls of active or inactive are those of the source. No cut-off for these calls is given here.

Legend:
Nucleic Acid [1] = assay: Binding affinity to human DK66 duplex DNA structure assessed as second step association constant by electrospray ionization mass spectrometry; assay type: nucleic-acid assay
Procedure, shortened: (§1)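 ESI-MS in 150 mM ammonium acetate; DNA 5 μM final (per duplex or quadruplex unit); ligand at drug/DNA ratios 0.5 to 4. Methanol (15%) added just before injection, after binding equilibrium. K1 and K2 for 1:1 and 2:1 complexes, and % bound DNA, taken from relative peak intensities assuming equal response factors. At least three repeats.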

BJ [2] = assay: Cell cycle arrest in human BJ cells expressing TERT assessed as accumulation at G2/M stage at 0.5 uM after 96 hrs by propidium iodide staining based flow cytometry (reference value: 4%); assay type: ADME
BJ [3] = assay: Induction of DNA damage response in human BJ cells expressing human TERT assessed as phosphorylation of […] after 24 hrs by immunofluorescence; assay type: functional, cell-based
Procedure, shortened: (§2)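 BJ-EHLT and BJ-hTERT fibroblasts exposed to a range of concentrations for 24 h. Fixed in 2% formaldehyde, permeabilized in 0.25% Triton X-100, immunostained for γ-H2AX and 53BP1. Percentage of positive cells scored. Three independent experiments, SD.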

Nucleic Acid [4] = assay: Binding affinity to human 21-TT G-quadruplex DNA structure assessed as bound DNA at 5:5 DNA to drug ratio by electrospray ionization mass spectrometry; assay type: nucleic-acid assay; procedure, shortened: as §1
Nucleic Acid [5] = assay: Binding affinity to human 21-TT G-quadruplex DNA structure assessed as first step association constant by electrospray ionization mass spectrometry; assay type: nucleic-acid assay; procedure, shortened: as §1
BJ [6] = assay: Cell cycle arrest in human BJ cells expressing TERT assessed as accumulation at S stage at 0.5 uM after 24 hrs by propidium iodide staining based flow cytometry (reference value: 21%); assay type: ADME
BJ [7] = assay: Cell cycle arrest in human BJ cells expressing TERT assessed as accumulation at G2/M stage at 0.5 uM after 48 hrs by propidium iodide staining based flow cytometry (reference value: 6%); assay type: ADME
Nucleic Acid [8] = assay: Stabilization of 21-mer human F21T G4-telomeric quadruplex assessed as change in melting temperature at 1 uM by FRET assay; assay type: nucleic-acid assay
Nucleic Acid [9] = assay: Binding affinity to human 21-TT G-quadruplex DNA structure at 1:1 DNA to calf thymus DNA ratio by competitive inhibition assay; assay type: nucleic-acid assay; parameters: concentration or dose not given beside the values
Procedure, shortened: (§3)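 ESI-MS competition: quadruplex DNA and ligand each 5 μM final, plus calf thymus DNA at duplex/quadruplex ratios 1 and 5 (by phosphate concentration), in ammonium acetate. Percentage bound quadruplex and normalized bound quadruplex (N%) measured by mass spectrometry. SD over at least three independent experiments.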

BJ [10] = assay: Growth inhibition of human BJ cells expressing SV40 early region EHLT at 0.5 uM on day 8 by trypan blue assay; assay type: functional; conditions: 192 h, read-out: GI
Procedure, shortened: (§4)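 Cells seeded at 5 ×10^4 per dish; compounds freshly dissolved and added to the medium 24 h after plating, at 0.5 μM or 3 μM (3 μM only for one derivative). Cell number by Coulter counting and viability by trypan blue exclusion daily, day 1 to day 8. Growth inhibition of treated vs untreated cells calculated at days 2, 4, 6 and 8. Representative experiments in quintuplicate, SD shown.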

BJ [11] = assay: Antiproliferative activity against human BJ cells expressing TERT at 0.5 uM after 2 to 8 days by trypan blue assay; assay type: cell-based; procedure, shortened: as §4
BJ [12] = assay: Induction of DNA damage response in human BJ cells expressing SV40 early region EHLT assessed as phosphorylation of […] after 24 hrs by immunofluorescence method; assay type: functional, cell-based; procedure, shortened: as §2
BJ [13] = assay: Cell cycle arrest in human BJ cells expressing TERT assessed as accumulation at G0/G1 stage at 0.5 uM after 24 hrs by propidium iodide staining based flow cytometry (reference value: 61%); assay type: ADME
BJ [14] = assay: Cell cycle arrest in human BJ cells expressing TERT assessed as accumulation at G0/G1 stage at 0.5 uM after 48 hrs by propidium iodide staining based flow cytometry (reference value: 80%); assay type: ADME
BJ [15] = assay: Cell cycle arrest in human BJ cells expressing TERT assessed as accumulation at S stage at 0.5 uM after 72 hrs by propidium iodide staining based flow cytometry (reference value: 10%); assay type: ADME
BJ [16] = assay: Cell cycle arrest in human BJ cells expressing TERT assessed as accumulation at G2/M stage at 0.5 uM after 72 hrs by propidium iodide staining based flow cytometry (reference value: 5%); assay type: ADME
BJ [17] = assay: Cell cycle arrest in human BJ cells expressing TERT assessed as accumulation at G0/G1 stage at 0.5 uM after 96 hrs by propidium iodide staining based flow cytometry (reference value: 86%); assay type: ADME
Nucleic Acid [18] = assay: Binding affinity to human DK66 duplex DNA structure assessed as bound DNA at 5:5 DNA to drug ratio by electrospray ionization mass spectrometry; assay type: nucleic-acid assay; procedure, shortened: as §1
Nucleic Acid [19] = assay: Binding affinity to human 21-TT G-quadruplex DNA structure assessed as second step association constant by electrospray ionization mass spectrometry; assay type: nucleic-acid assay; procedure, shortened: as §1
Nucleic Acid [20] = assay: Binding affinity to human 21-TT G-quadruplex DNA structure at 1:5 DNA to calf thymus DNA ratio by competitive inhibition assay; assay type: nucleic-acid assay; parameters: concentration or dose not given beside the values; procedure, shortened: as §3
Nucleic Acid [21] = assay: Binding affinity to human DK66 duplex DNA structure assessed as bound DNA at 5:10 DNA to drug ratio by electrospray ionization mass spectrometry; assay type: nucleic-acid assay; procedure, shortened: as §1
BJ [22] = assay: Cell cycle arrest in human BJ cells expressing TERT assessed as accumulation at S stage at 0.5 uM after 96 hrs by propidium iodide staining based flow cytometry (reference value: 9%); assay type: ADME
BJ [23] = assay: Induction of DNA damage response in human BJ cells expressing SV40 early region EHLT assessed as phosphorylation of gamma H2AX at 0.25 uM after 24 hrs by immunofluorescence method; assay type: functional, cell-based; procedure, shortened: as §2
Nucleic Acid [24] = assay: Stabilization of human duplex DNA T-loop assessed as change in melting temperature at 1 uM by FRET assay; assay type: nucleic-acid assay
BJ [25] = assay: Cell cycle arrest in human BJ cells expressing TERT assessed as accumulation at G0/G1 stage at 0.5 uM after 72 hrs by propidium iodide staining based flow cytometry (reference value: 83%); assay type: ADME
Nucleic Acid [26] = assay: Binding affinity to human 21-TT G-quadruplex DNA structure assessed as bound DNA at 5:10 DNA to drug ratio by electrospray ionization mass spectrometry; assay type: nucleic-acid assay; procedure, shortened: as §1
BJ [27] = assay: Antiproliferative activity against human BJ cells expressing SV40 early region EHLT at 0.5 uM after 24 hrs by Coulter counter method; assay type: functional, cell-based; procedure, shortened: as §4
[28] = target: Telomerase reverse transcriptase (Homo sapiens, UniProt O14746); assay: Inhibition of human Telomerase activity in cell free system by TRAP assay
Sequence of Telomerase reverse transcriptase (O14746 whole entry): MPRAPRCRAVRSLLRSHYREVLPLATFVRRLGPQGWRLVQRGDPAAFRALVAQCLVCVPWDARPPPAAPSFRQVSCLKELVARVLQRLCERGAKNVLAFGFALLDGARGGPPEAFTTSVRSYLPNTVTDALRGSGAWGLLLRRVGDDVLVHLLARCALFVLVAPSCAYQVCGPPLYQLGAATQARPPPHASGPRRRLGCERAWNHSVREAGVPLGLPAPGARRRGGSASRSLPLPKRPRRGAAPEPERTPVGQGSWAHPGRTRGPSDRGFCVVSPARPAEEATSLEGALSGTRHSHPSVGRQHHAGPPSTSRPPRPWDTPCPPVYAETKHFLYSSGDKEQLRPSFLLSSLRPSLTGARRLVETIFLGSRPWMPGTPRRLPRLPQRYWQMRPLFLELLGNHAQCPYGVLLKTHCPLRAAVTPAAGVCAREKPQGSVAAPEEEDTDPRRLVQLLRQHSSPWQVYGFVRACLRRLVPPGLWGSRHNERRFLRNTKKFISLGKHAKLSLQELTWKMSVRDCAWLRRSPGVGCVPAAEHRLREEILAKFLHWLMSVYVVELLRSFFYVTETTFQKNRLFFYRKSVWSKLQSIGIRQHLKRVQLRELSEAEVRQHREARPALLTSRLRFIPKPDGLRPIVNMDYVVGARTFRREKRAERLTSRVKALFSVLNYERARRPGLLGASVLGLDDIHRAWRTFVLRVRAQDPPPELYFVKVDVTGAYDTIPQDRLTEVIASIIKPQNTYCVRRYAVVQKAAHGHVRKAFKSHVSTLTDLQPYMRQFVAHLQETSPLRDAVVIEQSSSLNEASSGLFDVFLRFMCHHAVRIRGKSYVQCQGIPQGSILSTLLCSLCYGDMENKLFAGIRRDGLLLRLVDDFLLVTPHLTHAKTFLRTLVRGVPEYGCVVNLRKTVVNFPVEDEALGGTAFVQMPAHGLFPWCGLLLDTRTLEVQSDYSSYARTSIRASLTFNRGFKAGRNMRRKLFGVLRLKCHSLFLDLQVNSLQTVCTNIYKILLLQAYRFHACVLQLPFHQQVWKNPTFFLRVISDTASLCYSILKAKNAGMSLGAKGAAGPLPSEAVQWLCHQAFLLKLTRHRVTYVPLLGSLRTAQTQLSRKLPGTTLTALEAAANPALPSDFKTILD
Procedure, shortened: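 Cell-free TRAP: protein extract incubated with compound at 1 to 50 μM so telomerase elongates the substrate oligonucleotide. Before PCR, phenol/chloroform/isoamyl-alcohol (50:49:1) extraction removes the ligand and DNA is precipitated overnight at -20 °C. Amplification uses a 36 bp ITAS; products are resolved on 12% PAGE and stained with SYBR Green. Signals are corrected by the no-extract control and normalized to untreated, giving dose-response IC50. Mean of three experiments.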

BJ [29] = assay: Cell cycle arrest in human BJ cells expressing TERT assessed as accumulation at S stage at 0.5 uM after 48 hrs by propidium iodide staining based flow cytometry (reference value: 12%); assay type: ADME
BJ [30] = assay: Induction of DNA damage response in human BJ cells expressing human TERT assessed as phosphorylation of gamma H2AX after 24 hrs by immunofluorescence; assay type: functional, cell-based; procedure, shortened: as §2
BJ [31] = assay: Cell cycle arrest in human BJ cells expressing TERT assessed as accumulation at G2/M stage at 0.5 uM after 24 hrs by propidium iodide staining based flow cytometry (reference value: 17%); assay type: ADME
Nucleic Acid [32] = assay: Binding affinity to human DK66 duplex DNA structure assessed as first step association constant by electrospray ionization mass spectrometry; assay type: nucleic-acid assay; procedure, shortened: as §1
Nucleic Acid [33] = assay: Binding affinity to human DK66 duplex DNA structure assessed as bound DNA at 5:20 DNA to drug ratio by electrospray ionization mass spectrometry; assay type: nucleic-acid assay; procedure, shortened: as §1

## CN1CCN(c2cc3c4c(ccc5c6c(N7CCN(C)CC7)cc7c8c(ccc(c2c45)c86)C(=O)N(CCN2CCCCC2)C7=O)C(=O)N(CCN2CCCCC2)C3=O)CC1
Nucleic Acid [1]
  log Ks: 4.2
BJ [2]
  Activity: 60.4%
BJ [3]
  Activity: Dose-dependent effect
Nucleic Acid [4]
  Activity: 45%
Nucleic Acid [5]
  log Ks: 5.4
BJ [6]
  Activity: 13.9%
BJ [7]
  Activity: 55.2%
Nucleic Acid [8]
  ΔTm: 27.4 °C
Nucleic Acid [9]
  Activity: 40%
BJ [10]
  inhibition of growth at 0.5 µM: 50%
BJ [11]
  Activity: Toxic
BJ [12]
  Activity: Active
BJ [13]
  Activity: 35.1%
BJ [14]
  Activity: 39.8%
BJ [15]
  Activity: 6.6%
BJ [16]
  Activity: 58.2%
BJ [17]
  Activity: 33.1%
Nucleic Acid [18]
  Activity: 27%
Nucleic Acid [19]
  log Ks: 5.6
Nucleic Acid [20]
  Activity: 22%
Nucleic Acid [21]
  Activity: 44%
BJ [22]
  Activity: 6.5%
BJ [23]
  Activity: Active
Nucleic Acid [24]
  ΔTm: 2.9 °C
BJ [25]
  Activity: 35.2%
Nucleic Acid [26]
  Activity: 77%
BJ [27]; in the assay text read “after 2 to 8 days” for “after 24 hrs”, TDE = time-dependent effect
  Activity: tde
[28]
  IC50: 10 µM
BJ [29]
  Activity: 5%
BJ [30]
  Activity: Dose-dependent effect
BJ [31]
  Activity: 51%
Nucleic Acid [32]
  log Ks: 4.9

## CN(C)CCCN1CCN(c2cc3c4c(ccc5c6ccc7c8c(ccc(c2c45)c86)C(=O)N(CCN2CCCCC2)C7=O)C(=O)N(CCN2CCCCC2)C3=O)CC1
Nucleic Acid [1]
  log Ks: 4.9
BJ [2]
  Activity: 54.2%
BJ [3]
  Activity: Dose-dependent effect
Nucleic Acid [4]
  Activity: 48%
Nucleic Acid [5]
  log Ks: 5.5
BJ [6]
  Activity: 3.8%
BJ [7]
  Activity: 61.1%
Nucleic Acid [8]
  ΔTm: 35.5 °C
Nucleic Acid [9]
  Activity: 46%
BJ [10]
  inhibition of growth at 0.5 µM: 50%
BJ [11]
  Activity: Toxic
BJ [12]
  Activity: Active
BJ [13]
  Activity: 42%
BJ [14]
  Activity: 35.4%
BJ [15]
  Activity: 7.3%
BJ [16]
  Activity: 58%
BJ [17]
  Activity: 38.2%
Nucleic Acid [18]
  Activity: 43%
Nucleic Acid [19]
  log Ks: 5
Nucleic Acid [20]
  Activity: 32%
Nucleic Acid [21]
  Activity: 66%
BJ [22]
  Activity: 7.6%
BJ [23]
  Activity: Active
Nucleic Acid [24]
  ΔTm: 2.3 °C
BJ [25]
  Activity: 34.7%
Nucleic Acid [26]
  Activity: 76%
BJ [27]; TDE = time-dependent effect, in the assay text read “after 2 to 8 days” for “after 24 hrs”
  Activity: tde
[28]
  IC50: 3 µM
BJ [29]
  Activity: 3.5%
BJ [30]
  Activity: Dose-dependent effect
BJ [31]
  Activity: 54.2%
Nucleic Acid [32]
  log Ks: 5.4

## CNCCOCCN1C(=O)c2ccc3c4c(N5CCCCC5)cc5c6c(ccc(c7c(N8CCCCC8)cc(c2c37)C1=O)c64)C(=O)N(CCOCCNC)C5=O
Nucleic Acid [4]
  Activity: 13%
Nucleic Acid [5]
  log Ks: 4.6
Nucleic Acid [8]
  ΔTm: 12.9 °C
Nucleic Acid [33]
  Activity: 9%
Nucleic Acid [19]
  log Ks: 4.8
Nucleic Acid [24]
  ΔTm: -0.4 °C
Nucleic Acid [26]
  Activity: 37%
Nucleic Acid [32]
  log Ks: 3.7

## O=C1c2ccc3c4c(N5CCCCC5)cc5c6c(ccc(c7c(N8CCCCC8)cc(c2c37)C(=O)N1CCOCCN1CCCCC1)c64)C(=O)N(CCOCCN1CCCCC1)C5=O
Nucleic Acid [4]
  Activity: 23%
Nucleic Acid [5]
  log Ks: 4.7
Nucleic Acid [8]
  ΔTm: 9.3 °C
Nucleic Acid [9]
  Activity: 19%
Nucleic Acid [33]
  Activity: 20%
Nucleic Acid [19]
  log Ks: 4.8
Nucleic Acid [20]
  Activity: 14%
Nucleic Acid [24]
  ΔTm: -0.2 °C
Nucleic Acid [26]
  Activity: 34%
Nucleic Acid [32]
  log Ks: 4.2

## CN(C)CCOCCN1C(=O)c2ccc3c4c(N5CCCCC5)cc5c6c(ccc(c7c(N8CCCCC8)cc(c2c37)C1=O)c64)C(=O)N(CCOCCN(C)C)C5=O
Nucleic Acid [4]
  Activity: 22.5%
Nucleic Acid [5]
  log Ks: 4.6
Nucleic Acid [8]
  ΔTm: 16.6 °C
Nucleic Acid [33]
  Activity: 16%
Nucleic Acid [19]
  log Ks: 4.9
Nucleic Acid [24]
  ΔTm: 0.9 °C
Nucleic Acid [26]
  Activity: 30%
Nucleic Acid [32]
  log Ks: 4

## O=C1c2ccc3c4c(N5CCCCC5)cc5c6c(cc(N7CCCCC7)c(c7ccc(c2c37)C(=O)N1CCOCCN1CCCCC1)c64)C(=O)N(CCOCCN1CCCCC1)C5=O
Nucleic Acid [4]
  Activity: 20%
Nucleic Acid [5]
  log Ks: 4.8
Nucleic Acid [8]
  ΔTm: 13.1 °C
Nucleic Acid [33]
  Activity: 11%
Nucleic Acid [19]
  log Ks: 4.8
Nucleic Acid [24]
  ΔTm: 0.1 °C
Nucleic Acid [26]
  Activity: 30%
Nucleic Acid [32]
  log Ks: 3.8

## CN1CCN(CCOCCN2C(=O)c3ccc4c5c(N6CCCCC6)cc6c7c(ccc(c8c(N9CCCCC9)cc(c3c48)C2=O)c75)C(=O)N(CCOCCN2CCN(C)CC2)C6=O)CC1
Nucleic Acid [5]
  log Ks: 3.9
Nucleic Acid [8]
  ΔTm: 5.2 °C
Nucleic Acid [33]
  Activity: 10%
Nucleic Acid [24]
  ΔTm: -0.1 °C
Nucleic Acid [32]
  log Ks: 3.8
